Results taken from PMC7218920 (Science translational medicine, 2019).

Tests used:
[1] = target: T1, hNPR1 (Homo sapiens, UniProt P16066); experiment: HEK-hNPR1-cGMP-sensor cells, qHTS cell-based assay; settings: stable cell-line
T1 sequence (P16066 33-1061): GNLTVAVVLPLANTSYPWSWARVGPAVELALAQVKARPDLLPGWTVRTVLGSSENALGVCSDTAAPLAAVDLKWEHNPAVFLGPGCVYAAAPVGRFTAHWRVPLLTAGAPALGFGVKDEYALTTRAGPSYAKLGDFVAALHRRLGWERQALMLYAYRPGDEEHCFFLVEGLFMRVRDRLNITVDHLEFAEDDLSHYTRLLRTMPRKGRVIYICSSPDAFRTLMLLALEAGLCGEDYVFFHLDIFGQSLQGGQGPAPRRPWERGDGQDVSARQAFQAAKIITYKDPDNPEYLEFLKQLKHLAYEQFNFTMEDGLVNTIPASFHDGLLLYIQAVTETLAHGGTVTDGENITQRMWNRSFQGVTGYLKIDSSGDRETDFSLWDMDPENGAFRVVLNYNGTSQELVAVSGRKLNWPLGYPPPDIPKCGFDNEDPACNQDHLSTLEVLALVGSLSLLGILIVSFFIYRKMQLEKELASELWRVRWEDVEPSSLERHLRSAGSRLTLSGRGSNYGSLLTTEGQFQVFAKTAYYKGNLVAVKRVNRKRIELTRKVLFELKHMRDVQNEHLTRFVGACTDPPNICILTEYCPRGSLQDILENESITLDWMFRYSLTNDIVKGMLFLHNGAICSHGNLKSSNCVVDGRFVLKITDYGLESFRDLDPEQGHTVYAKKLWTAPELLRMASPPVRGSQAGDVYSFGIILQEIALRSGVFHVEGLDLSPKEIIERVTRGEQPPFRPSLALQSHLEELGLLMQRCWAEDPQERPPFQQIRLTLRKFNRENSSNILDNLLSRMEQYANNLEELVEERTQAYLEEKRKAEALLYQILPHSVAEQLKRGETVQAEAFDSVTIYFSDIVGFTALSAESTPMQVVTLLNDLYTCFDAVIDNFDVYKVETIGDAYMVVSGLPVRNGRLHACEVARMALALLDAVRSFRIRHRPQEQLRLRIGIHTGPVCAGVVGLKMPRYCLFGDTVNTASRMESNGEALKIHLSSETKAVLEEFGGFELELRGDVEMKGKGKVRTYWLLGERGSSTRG
How it was run: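 A stable HEK-293 line expressing hNPR1 plus the GloSensor cGMP reporter (pGS-40F) was stimulated with hNPPA, hNPPB or NPPC for time courses (10 nM each) and concentration-response. For qHTS, luminescence was read before and 30 min after agonist addition. Compounds were screened at six log concentrations and confirmed at 8 concentrations. Counter-screens covered luciferase interference, cytotoxicity and SNP-stimulated cGMP-sensor-only cells.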

[2] = test system: soluble GC; experiment: HEK-293 cells expressing cGMP-sensor alone; format: cell-based, human
How it was run: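 HEK-293 cells carrying the GloSensor cGMP luciferase reporter (pGS-40F), either transiently transfected or as a stable control line, with no NPR1. Luminescence from GloSensor reagent was read in real time after media, SNP (333 μM; a soluble GC activator) or hNPPA, hNPPB or NPPC (10 nM each). The stable line also received SNP and peptide concentration series. Transient time courses were run in triplicate.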

- response of hNPR1-cGMP-reporter cells [1]: with appropriate potencies
Substance: hNPPB: human natriuretic polypeptide b, NPR1 agonist
- response of stable cGMP-reporter cells ([2]; stable cGMP-sensor control cell-line): lacked responses
- luciferase activity / cGMP in cGMP reporter cells ([2]; transient cGMP-sensor, SNP 333 μM, peptides 10 nM): did not increase cGMP
